Reference: PubChem BioAssay
Calls of active or inactive are those of the source.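 The calls were made as follows, unless noted: active = viability at or below 30% in both replicate assays; inconclusive = viability at or below 30% in just one of the two assays; inactive = the rest.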

Assay: reduced viability of SK-BR-3 breast cancer cells – cell-based, 24 h, human, pilot screen (AID 572;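 active = viability at or below 10% of carrier control in both of two separate runs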;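 also: compound exposure lasted between 18 and 24 h rather than exactly 24 h; 100% = carrier-treated control wells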)
Conditions: SK-BR-3 viability, CellTiter-Glo luminescence, at 10 µM, stronger effect = lower value

Row | SMILES | viability
1 | CCCCC(=O)NCCc1cc2c(C)ccc(C)c2[nH]c1=O | 101% (inactive)
2 | CN1CCN(C2=C(Cl)C(=O)N(c3cccc(Cl)c3)C2=O)CC1 | 80.5% (inactive)
3 | Cc1ccc(Cn2c(=O)c3ccccc3n3c(CCC(=O)O)nnc23)cc1 | 107% (inactive)
4 | COc1cc(/C=N/n2cnnc2)ccc1OCC(=O)N1CCOCC1 | 84% (inactive)
5 | CCC(C)C(=O)Nc1nc2c(s1)C(=O)CC(C)(C)C2 (stereo not given) | 120% (inactive)
6 | O=C(C(Cc1ccccc1)n1cccc1)N1CCCCCC1 (stereo not given) | 99% (inactive)
7 | Cc1ccc(NC(=O)c2cc(-c3ccc(C)o3)nc3ccccc23)nc1 | 80% (inactive)
8 | Cc1cccc(-n2ncc3c(NCCCn4ccnc4)ncnc32)c1 | 91.5% (inactive)
9 | Cc1ccc(CNC(=O)C2CCCN(S(=O)(=O)c3cnc[nH]3)C2)cc1 (stereo not given) | 94% (inactive)
10 | CCCN1CCN(CCCNC(=O)Cn2ncc3c4ccccc4n(C)c3c2=O)CC1 | 99% (inactive)
11 | CN(C)c1cc(NC(=O)CN2CCOCC2)c2ccccc2n1 | 110% (inactive)
12 | CN(C)S(=O)(=O)c1ccc2c(c1)c(=O)c(C(=O)NCCCN1CCCCCC1)cn2C | 110% (inactive)
13 | CC(C)c1ccc(C(O)c2cnc(C(C)C)n2C)cc1 (stereo not given) | 112% (inactive)
14 | CCN(CC)C(=O)c1ccc(CS(=O)(=O)c2ccc(OC)cc2)o1 | 84.5% (inactive)
15 | COc1ccc2c(c1)CCc1cc(C(=O)N3CCN(c4ccc(N5CCOCC5)nn4)CC3)sc1-2 | 93.5% (inactive)
16 | COc1ccc(-c2[nH]c(-c3cccc(OC)c3)nc2SCC(=O)NCc2ccco2)cc1 | 95.5% (inactive)
17 | CCSc1nnc(N2C(=O)CC(c3ccsc3)C3=C2CC(C)(C)CC3=O)s1 (stereo not given) | 89% (inactive)
18 | CC1=C(C(=O)Nc2cccnc2)C(c2ccc(C(C)C)cc2)n2ncnc2N1 (stereo not given) | 89.5% (inactive)
19 | CCCCN=CC1=C(O)C(C(=O)OC)C(C)(C)CC1=O (stereo not given) | 79% (inactive)
20 | O=C1c2ccccc2C(Nc2cccnc2)N1Cc1ccccc1Cl (stereo not given) | 93% (inactive)

Row | SMILES | viability
21 | CC(=O)NC(CCS(C)(=O)=O)C(=O)Nc1cccc(C)c1 (stereo not given) | 88.5% (inactive)
22 | Cc1ccc(N2CCN(S(=O)(=O)N(C)C)CC2)c(C)c1 | 98.5% (inactive)
23 | CCOc1ccc(NC(=O)CCN2CCN(c3ccccc3)CC2)cc1 | 94.5% (inactive)
24 | CCOC(=O)C1=C(C)Nc2nnnn2C1c1ccc(OC)c(Br)c1 (stereo not given) | 106% (inactive)
25 | CC(C)c1nnc(NC(=O)Cc2cccs2)s1 | 106% (inactive)
26 | Cc1ccnc(NC(=O)C2CCC(CNc3c(N4CCCC4)c(=O)c3=O)CC2)c1 (stereo not given) | 93% (inactive)
27 | CCN(CCCNS(=O)(=O)c1ccc2c(c1)oc(=O)n2C)c1cccc(C)c1 | 88% (inactive)
28 | O=C(NCC1CCCO1)C1CCN(S(=O)(=O)c2cccc3cccnc23)CC1 (stereo not given) | 102% (inactive)
29 | CCn1c(C(=O)N2CCC(C(=O)N3CCN(c4ccccn4)CC3)CC2)cc2sccc21 | 95% (inactive)
30 | O=C(O)COc1ccc(S(=O)(=O)NCCc2ccccc2)cc1 | 105% (inactive)
31 | CCOC(=O)N1CCN(C(=O)c2ccc(CS(=O)(=O)c3c(Cl)cccc3Cl)o2)CC1 | 114% (inactive)
32 | CNC(=O)c1ccsc1NC(=O)c1ccccc1 | 88.5% (inactive)
33 | CSc1nc2ccccc2c(=O)n1N | 109% (inactive)
34 | CCN1CCN(C(c2cccs2)C(C)NC(=O)c2ccccc2)CC1 (stereo not given) | 92% (inactive)
35 | CC(Sc1nc(-c2ccccc2)cc(C(F)(F)F)n1)C(=O)N1CCCC1 (stereo not given) | 84.5% (inactive)
36 | CCOc1cccc(-c2nnc3n2N=C(c2cc(OC)ccc2OC)CS3)c1 | 104% (inactive)
37 | COc1cc(NC(=O)C2CCCN2S(=O)(=O)c2cccc3cccnc23)cc(OC)c1OC (stereo not given) | 72% (inactive)
38 | CCOC(=O)c1ccc(-n2c(C)nc3c(cnn3-c3ccccc3C)c2=O)cc1 | 94% (inactive)
39 | O=C(Nc1c(C(=O)NCc2ccco2)cnn1-c1ccccc1)c1ccc(F)cc1 | 95.5% (inactive)
40 | O=C(NCCC1=CCCCC1)C1CCN(S(=O)(=O)c2cccc3cccnc23)CC1 | 104% (inactive)

Assay: HUVEC growth inhibition – cell-based, human, primary screen (AID 575);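 also: 100% = median of untreated cell wells with 0.1% DMSO on each plate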
Conditions: HUVEC proliferation, CellTiter-Glo luminescence, 72 h; at 10 µM; stronger effect = lower value
Procedure, shortened: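 Test system – primary HUVEC, no more than 12 passages · Dosing – one dose, 10 µM final, 0.1% DMSO · Times – 72 h treatment at 37 °C · Measured by – ATP-based CellTiter-Glo luminescent read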

Row | SMILES | viability
41 | CCCCC(=O)NCCc1cc2c(C)ccc(C)c2[nH]c1=O | 119% (inactive)
42 | CN1CCN(C2=C(Cl)C(=O)N(c3cccc(Cl)c3)C2=O)CC1 | 87.7% (inactive)
43 | Cc1ccc(Cn2c(=O)c3ccccc3n3c(CCC(=O)O)nnc23)cc1 | 92.5% (inactive)
44 | COc1cc(/C=N/n2cnnc2)ccc1OCC(=O)N1CCOCC1 | 99.5% (inactive)
45 | CCC(C)C(=O)Nc1nc2c(s1)C(=O)CC(C)(C)C2 (stereo not given) | 97.1% (inactive)
46 | O=C(C(Cc1ccccc1)n1cccc1)N1CCCCCC1 (stereo not given) | 87.6% (inactive)
47 | Cc1ccc(NC(=O)c2cc(-c3ccc(C)o3)nc3ccccc23)nc1 | 73% (inactive)
48 | Cc1cccc(-n2ncc3c(NCCCn4ccnc4)ncnc32)c1 | 111% (inactive)
49 | Cc1ccc(CNC(=O)C2CCCN(S(=O)(=O)c3cnc[nH]3)C2)cc1 (stereo not given) | 94.5% (inactive)
50 | CCCN1CCN(CCCNC(=O)Cn2ncc3c4ccccc4n(C)c3c2=O)CC1 | 101% (inactive)
51 | CN(C)c1cc(NC(=O)CN2CCOCC2)c2ccccc2n1 | 90.2% (inactive)
52 | CN(C)S(=O)(=O)c1ccc2c(c1)c(=O)c(C(=O)NCCCN1CCCCCC1)cn2C | 90.7% (inactive)
53 | CC(C)c1ccc(C(O)c2cnc(C(C)C)n2C)cc1 (stereo not given) | 116% (inactive)
54 | CCN(CC)C(=O)c1ccc(CS(=O)(=O)c2ccc(OC)cc2)o1 | 99.2% (inactive)
55 | COc1ccc2c(c1)CCc1cc(C(=O)N3CCN(c4ccc(N5CCOCC5)nn4)CC3)sc1-2 | 98.4% (inactive)
56 | COc1ccc(-c2[nH]c(-c3cccc(OC)c3)nc2SCC(=O)NCc2ccco2)cc1 | 62.5% (inactive)
57 | CCSc1nnc(N2C(=O)CC(c3ccsc3)C3=C2CC(C)(C)CC3=O)s1 (stereo not given) | 81.3% (inactive)
58 | CC1=C(C(=O)Nc2cccnc2)C(c2ccc(C(C)C)cc2)n2ncnc2N1 (stereo not given) | 103% (inactive)
59 | CCCCN=CC1=C(O)C(C(=O)OC)C(C)(C)CC1=O (stereo not given) | 104% (inactive)
60 | O=C1c2ccccc2C(Nc2cccnc2)N1Cc1ccccc1Cl (stereo not given) | 94.9% (inactive)

Row | SMILES | viability
61 | CC(=O)NC(CCS(C)(=O)=O)C(=O)Nc1cccc(C)c1 (stereo not given) | 89.3% (inactive)
62 | Cc1ccc(N2CCN(S(=O)(=O)N(C)C)CC2)c(C)c1 | 90.6% (inactive)
63 | CCOc1ccc(NC(=O)CCN2CCN(c3ccccc3)CC2)cc1 | 95.3% (inactive)
64 | CCOC(=O)C1=C(C)Nc2nnnn2C1c1ccc(OC)c(Br)c1 (stereo not given) | 87.7% (inactive)
65 | CC(C)c1nnc(NC(=O)Cc2cccs2)s1 | 106% (inactive)
66 | Cc1ccnc(NC(=O)C2CCC(CNc3c(N4CCCC4)c(=O)c3=O)CC2)c1 (stereo not given) | 92.2% (inactive)
67 | CCN(CCCNS(=O)(=O)c1ccc2c(c1)oc(=O)n2C)c1cccc(C)c1 | 106% (inactive)
68 | O=C(NCC1CCCO1)C1CCN(S(=O)(=O)c2cccc3cccnc23)CC1 (stereo not given) | 112% (inactive)
69 | CCn1c(C(=O)N2CCC(C(=O)N3CCN(c4ccccn4)CC3)CC2)cc2sccc21 | 93.4% (inactive)
70 | O=C(O)COc1ccc(S(=O)(=O)NCCc2ccccc2)cc1 | 115% (inactive)
71 | CCOC(=O)N1CCN(C(=O)c2ccc(CS(=O)(=O)c3c(Cl)cccc3Cl)o2)CC1 | 107% (inactive)
72 | CNC(=O)c1ccsc1NC(=O)c1ccccc1 | 83.8% (inactive)
73 | CSc1nc2ccccc2c(=O)n1N | 93.9% (inactive)
74 | CCN1CCN(C(c2cccs2)C(C)NC(=O)c2ccccc2)CC1 (stereo not given) | 104% (inactive)
75 | CC(Sc1nc(-c2ccccc2)cc(C(F)(F)F)n1)C(=O)N1CCCC1 (stereo not given) | 89.7% (inactive)
76 | CCOc1cccc(-c2nnc3n2N=C(c2cc(OC)ccc2OC)CS3)c1 | 42.4% (inactive)
77 | COc1cc(NC(=O)C2CCCN2S(=O)(=O)c2cccc3cccnc23)cc(OC)c1OC (stereo not given) | 87.6% (inactive)
78 | CCOC(=O)c1ccc(-n2c(C)nc3c(cnn3-c3ccccc3C)c2=O)cc1 | 117% (inactive)
79 | O=C(Nc1c(C(=O)NCc2ccco2)cnn1-c1ccccc1)c1ccc(F)cc1 | 91.9% (inactive)
80 | O=C(NCCC1=CCCCC1)C1CCN(S(=O)(=O)c2cccc3cccnc23)CC1 | 89% (inactive)
